This note sets out measurements from ChEMBL document CHEMBL3112587, “Cytotoxic activity assessment, QSAR and docking study of novel bis-carboxamide derivatives of 4-pyrones synthesized by Ugi four-component reaction” (Eur J Med Chem, 2013).

Common to all, as to format: functional, cell-based
The test system of one experiment is HL-60. The experiment can be described thus: Cytotoxicity against human HL60 cells after 72 hrs by MTT assay. In a few lines: (§1)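 RPMI 1640 with penicillin/streptomycin and 10% FBS (20% for HL-60), 37 °C, 5% CO2. Seeding was 40,000 HL-60 (suspension), 50,000 LS180 or 30,000 MCF-7 (monolayer) cells/ml, overnight. Half the medium was replaced with 3-4 compound concentrations in duplicate (DMSO ≤0.5% final), 72 h, then MTT 0.5 mg/ml for 4 h. Read 570 nm minus 655 nm. IC50 versus untreated control by linear regression, mean ± SD.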
(In general: Tetrazolium dyes change colour on reduction, which living cells bring about.)

The subject of a further experiment is MCF7. Nature of the experiment: Cytotoxicity against human MCF7 cells after 72 hrs by MTT assay. The gist of the method:
as §1

A short description of experiment [1]: Cytotoxicity against human LS180 cells after 72 hrs by MTT assay. In a few lines: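 Seeding was 40,000 HL-60 (suspension), 50,000 LS180 or 30,000 MCF-7 (monolayer) cells/ml, overnight. Half the medium was replaced with 3-4 compound concentrations in duplicate (DMSO ≤0.5% final), 72 h, then MTT 0.5 mg/ml for 4 h. IC50 versus untreated control by linear regression, mean ± SD.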

The mark [2] stands for this setting: Homo sapiens, HL-60, 72 h, read-out: IC50.
The mark [3] stands for this setting: Homo sapiens, HL-60, 72 h, read-out: pIC50 (converted).
Where [4] appears, read: Homo sapiens, MCF7, 72 h, read-out: IC50.
Where [5] appears, read: Homo sapiens, LS180, 72 h, read-out: IC50.

For the compound `O=C(NC1CCCCC1)C(c1cc(=O)c(OCc2ccccc2)co1)N(C(=O)c1ccccc1)c1ccc(Cl)cc1` (stereo unspecified), the IC50 with HL-60 (setting [2]) is 14.7 µM; in the experiment on HL-60 (setting [3]) it was 14.8 µM; in the experiment on MCF7 (mcf7) it was “Not Active”; in experiment [1] (ls180), “Not Active”.

`COc1cccc2c1C(=O)c1c(O)c3c(c(O)c1C2=O)C[C@@](O)(C(=O)CO)C[C@@H]3O[C@H]1C[C@H](N)[C@H](O)[C@H](C)O1` [DOXORUBICIN]: the IC50 in the experiment on HL-60 (setting [2]) is 0.01 µM.

For `Cc1ccc(N(C(=O)c2ccccc2Cl)C(C(=O)NC2CCCCC2)c2cc(=O)c(OCc3ccccc3)co2)cc1` (stereo unspecified), the IC50 in the experiment on HL-60 (setting [2]) was 12.1 µM; with HL-60 (setting [3]), 12 µM; in the experiment with MCF7 (setting [4]), 56.3 µM; in experiment [1] (setting [5]) it was 63 µM.

For the compound `CCCCc1ccc(N(C(=O)c2ccccc2Cl)C(C(=O)NC(C)(C)C)c2cc(=O)c(OCc3ccccc3)co2)cc1` (stereo unspecified), the IC50 in the experiment on HL-60 (setting [2]) was 16.2 µM; with HL-60 (setting [3]), 16.2 µM; in the experiment on MCF7 (setting [4]), 28.6 µM; in experiment [1] (setting [5]), 88.2 µM.

For the compound `Cc1ccc(N(C(=O)c2ccccc2)C(C(=O)NC2CCCCC2)c2cc(=O)c(OCc3ccccc3)co2)cc1` (stereo unspecified), the IC50 in the experiment on HL-60 (setting [2]) is 11.3 µM; with HL-60 (setting [3]), 11.2 µM; in the experiment on MCF7 (setting [4]), 11.2 µM; in experiment [1] (setting [5]), 20.2 µM.

Turning to `CC(C)(C)NC(=O)C(c1cc(=O)c(OCc2ccccc2)co1)N(C(=O)c1ccccc1)c1ccccc1` (stereo unspecified), the IC50 was 57.3 µM in the experiment with HL-60 (setting [2]), 57.5 µM with HL-60 (setting [3]), 63.1 µM with MCF7 (setting [4]) and “Not Active” in experiment [1] (ls180).

With `COc1ccc(N(C(=O)c2ccccc2Cl)C(C(=O)NC2CCCCC2)c2cc(=O)cc(-c3ccccc3)o2)cc1` (stereo unspecified), the IC50 result (in the experiment with HL-60 (hl-60); in the experiment with MCF7 (mcf7); in experiment [1] (ls180)) was “Not Active” in each case.

In the case of `COc1ccc(N(C(=O)c2ccccc2Cl)C(C(=O)NC(C)(C)C)c2cc(=O)c(OCc3ccccc3)co2)cc1` (stereo unspecified), the IC50 in the experiment on HL-60 (setting [2]) is 52.9 µM; with HL-60 (setting [3]), 52.5 µM; with MCF7 (setting [4]) it was 47.2 µM; in experiment [1] (setting [5]) it was 77.3 µM.

Take `Cc1ccc(N(C(=O)c2ccccc2)C(C(=O)NC(C)(C)C)c2cc(=O)cc(-c3ccccc3)o2)cc1` (stereo unspecified): the IC50 in the experiment with HL-60 (setting [2]) was 33 µM; with HL-60 (setting [3]), 33.1 µM; in the experiment on MCF7 (setting [4]) it was 54.9 µM; in experiment [1] (setting [5]), 122 µM.

On to `Cc1ccc(N(C(=O)c2ccccc2Cl)C(C(=O)NC(C)(C)C)c2cc(=O)c(OCc3ccccc3)co2)cc1` (stereo unspecified), for which the IC50 in the experiment on HL-60 (setting [2]) is 42 µM; in the experiment with HL-60 (setting [3]) it was 41.7 µM; in the experiment with MCF7 (setting [4]), 53.8 µM; in experiment [1] (setting [5]) it was 88.3 µM.

For the compound `Cc1ccc(N(C(=O)c2ccccc2Cl)C(C(=O)NC2CCCCC2)c2cc(=O)cc(-c3ccccc3)o2)cc1` (stereo unspecified), the IC50 was 22.2 µM in the experiment with HL-60 (setting [2]), 22.4 µM in the experiment with HL-60 (setting [3]), “Not Active” in the experiment with MCF7 (mcf7) and “Not Active” in experiment [1] (ls180).

Regarding `COc1ccc(N(C(=O)c2ccccc2Cl)C(C(=O)NC(C)(C)C)c2cc(=O)cc(-c3ccccc3)o2)cc1` (stereo unspecified), the IC50 was 13.8 µM in the experiment on HL-60 (setting [2]), 13.8 µM in the experiment with HL-60 (setting [3]), 9.1 µM in the experiment on MCF7 (setting [4]) and 16.1 µM in experiment [1] (setting [5]).

With `O=C(NC1CCCCC1)C(c1cc(=O)cc(-c2ccccc2)o1)N(C(=O)c1ccccc1Cl)c1ccccc1` (stereo unspecified), the IC50 with HL-60 (setting [2]) is 72 µM; in the experiment on HL-60 (setting [3]), 72.4 µM; with MCF7 (mcf7), “Not Active”; in experiment [1] (ls180) it was “Not Active”.

With `O=C(NC1CCCCC1)C(c1cc(=O)c(OCc2ccccc2)co1)N(C(=O)c1ccccc1Cl)c1ccc(Cl)cc1` (stereo unspecified), the IC50 in the experiment on HL-60 (setting [2]) is 30.5 µM; in the experiment on HL-60 (setting [3]) it was 30.2 µM; in the experiment with MCF7 (setting [4]) it was 168 µM; in experiment [1] (ls180) it was “Not Active”.

As to `O=C(NC1CCCCC1)C(c1cc(=O)c(OCc2ccccc2)co1)N(C(=O)c1ccccc1Cl)c1ccccc1` (stereo unspecified), the IC50 in the experiment on HL-60 (setting [2]) was 66.2 µM; in the experiment with HL-60 (setting [3]), 66.1 µM; with MCF7 (setting [4]) it was 84.2 µM; in experiment [1] (setting [5]), 97.3 µM.
